The results in this text go back to ChEMBL document CHEMBL1132954, “Synthesis and structure-activity relationships of chiral allosteric modifiers of hemoglobin” (2000).

The nature of assay [1]: The difference between P50e and P50c tested. The class given is functional. The method, boiled down:
(§1)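 Heparinized whole blood from healthy volunteers, kept on ice, was given the effector sodium salt from a 200 mM DMSO stock to 5.0 mM final. It was tonometered about 10-12 min at 37 °C and equilibrated at 20%, 40% and 60% O₂. pH, pCO₂, pO₂ and sO₂ were read by blood gas analyzer and co-oximeter, at least in duplicate. ΔP50 = P50e − P50c.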

A short description of assay [2]: Hill coefficient at 50% saturation in the presence of effector.
Assay [3] in a line: P50e is the value in the presence of the effector in whole blood in experiment 2 (in vitro). The class given is functional, Homo sapiens. The method, boiled down:
as §1

In assay [4] the target is T1, Hemoglobin HbA (Homo sapiens) (UniProt P69905+P68871). Nature of the assay: Ratio of P50e to P50c (P50 control value with no effector present, 5 mmHg). The class given is functional. The gist of the method: (§2)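 Purified stripped human adult Hb in 50 mM bis-Tris, 100 mM NaCl, pH 7.2, at 60-70 µM heme, with effector at 0.5 mM. Catalase and EDTA were added, and the sample was saturated with carbogen. The curve was recorded on a Hemox analyzer as O₂ pressure was lowered over 45-60 min, with saturation read at 577/586.2 nm. P50 came from linear regression of 40-60% saturation points. Single runs, each with its own no-effector control.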
T1 sequence (P68871 2-147 partner limits assumed): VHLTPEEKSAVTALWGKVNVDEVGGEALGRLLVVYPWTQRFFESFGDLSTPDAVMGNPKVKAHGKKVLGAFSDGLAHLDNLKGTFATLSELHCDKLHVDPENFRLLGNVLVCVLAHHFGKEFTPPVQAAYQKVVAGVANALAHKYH
T1 sequence (P69905 2-142 limits assumed): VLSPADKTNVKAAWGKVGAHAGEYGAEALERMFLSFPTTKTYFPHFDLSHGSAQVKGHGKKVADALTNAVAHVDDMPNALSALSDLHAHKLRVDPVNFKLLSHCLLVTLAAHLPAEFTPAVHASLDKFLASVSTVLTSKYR

In assay [5] the target is T1, Hemoglobin HbA (Homo sapiens). Description: Oxygen pressure at which hemoglobin is 50% saturated with oxygen in the presence of the effector. The class given is functional. The method, boiled down:
as §2

Assay [6] in a line: P50C is the control value in whole blood in experiment. In kind it is functional, Homo sapiens. The gist of the method: as §1
Assay [7] is described as follows: P50e is the value in the presence of the effector in whole blood in experiment 1 (in vitro). The class given is functional, Homo sapiens. The gist of the method:
as §1

Assay [8] is described as follows: P50e is the value in the presence of the effector in whole blood in experiment 3 (in vitro). The class given is functional, Homo sapiens. The method, boiled down:
as §1

Molecules are shown by their SMILES. Values joined by “and” are separate entries in the source; they are usually repeats but may differ in a detail not shown here. Identical values can stand only once.

The molecule `Cc1cc(C)cc(NC(=O)Cc2ccc(O[C@@]3(C(=O)O)CCC[C@@H]3C)cc2)c1` registered a ΔP50 (P50e minus P50c) in assay [1] of 20.6 mmHg. Further, the Hill coefficient (n50) in assay [2] is 2.6 and 1.8. For the same molecule, the P50e in assay [3] was 46.8 mmHg; in assay [5], 19.9 mmHg; in assay [7], 49.7 mmHg; in assay [8] it was 42.4 mmHg. Also, the P50e/P50c in assay [4] is 4. This molecule also gave a P50c in assay [6] of 25.7 mmHg.
